Source: PubChem BioAssay
KCNQ1 inh: human KCNQ1 channel inhibition | P51787 | CHO-K1 KCNQ1, FluxOR thallium flux fluorescence; stronger effect = higher value | B-score at 10 µM | 1.3% of 310,000 active;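 active means compounds whose thallium flux B-score, printed positive for inhibition, exceeds three library SD while starting fluorescence stays within three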;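 further: channel opened by potassium depolarization with thallium stimulus after 20 min compound exposure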
Target sequence (P51787 whole entry, looked up): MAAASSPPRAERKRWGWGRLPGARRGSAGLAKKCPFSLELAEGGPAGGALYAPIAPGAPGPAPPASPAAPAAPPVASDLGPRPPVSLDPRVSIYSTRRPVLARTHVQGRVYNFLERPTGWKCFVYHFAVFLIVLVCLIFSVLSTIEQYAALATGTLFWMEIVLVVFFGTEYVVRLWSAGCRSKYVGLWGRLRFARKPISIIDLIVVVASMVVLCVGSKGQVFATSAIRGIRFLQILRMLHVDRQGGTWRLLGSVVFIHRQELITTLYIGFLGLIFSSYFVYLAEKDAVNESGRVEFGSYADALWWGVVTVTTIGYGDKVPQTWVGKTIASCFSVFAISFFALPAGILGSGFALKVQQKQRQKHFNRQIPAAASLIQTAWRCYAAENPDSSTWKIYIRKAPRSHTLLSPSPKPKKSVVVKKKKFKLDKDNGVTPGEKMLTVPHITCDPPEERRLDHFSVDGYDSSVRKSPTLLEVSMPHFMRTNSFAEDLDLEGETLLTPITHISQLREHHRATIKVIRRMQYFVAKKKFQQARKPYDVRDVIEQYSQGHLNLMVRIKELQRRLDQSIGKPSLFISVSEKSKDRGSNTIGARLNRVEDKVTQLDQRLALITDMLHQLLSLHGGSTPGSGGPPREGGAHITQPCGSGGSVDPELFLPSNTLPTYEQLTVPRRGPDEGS
hERG rescue: shields human hERG channel from block by proarrhythmic agents. activation (rescue from dofetilide block), less the hit threshold, % at 10 µM. 0.51% of 310,000 active. AID 1511. Q12809. CHO-hERG, FluxOR thallium flux, dofetilide IC70 present;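 active means activation above the mean of controls blocked by dofetilide plus 5 SD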;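 further: thallium influx through hERG after potassium depolarization seen as dye fluorescence rise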
KCNK3 inh: human KCNK3 channel inhibition, primary screen. CHO-KCNK3 thallium flux, FluxOR fluorescence; stronger effect = lower value. B-score at 10 µM. AID 602410. O14649. 0.84% of 340,000 active;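 active means B-score under library mean minus 4 SD, starting fluorescence ratio at most library mean plus 5 SD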;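 further: more negative B-score means stronger inhibition of thallium flux through KCNK3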
KCNQ1 act: human KCNQ1 channel potentiation or activation; P51787; CHO-K1 KCNQ1, thallium flux FluxOR fluorescence; stronger effect = higher value; 0.35% of 310,000 active; B-score at 10 µM;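 active means fluorescence ratio B-score, a plate-corrected score, at least three library SD, with initial intensity B-score within 5 SD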
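Assay system: stable KCNQ1 CHO-K1 line; medium: assay buffer, equal DMSO in all wells; timing: 90 min dye loading and 20 min compound exposure, both at room temperature; technique: kinetic FluxOR thallium fluorescence, 10-s 1-Hz baseline, 110-s post-stimulus read; read-out basis: B score of baseline-normalized fluorescence ratio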
Kir21 inh: blocks the mouse Kir2.1 inward-rectifier potassium channel; AID 1672; P35561; B-score at 10 µM; 0.85% of 310,000 active; HEK293-Kir2.1, FluxOR thallium flux fluorescence; stronger effect = lower value;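 active means fluorescence ratio B-score at or below minus 3 SD of library scores, with starting-brightness B-score within 2 SD, cut at about -4.2 in these data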;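 further: channel flux triggered by added potassium and thallium sulfate stimulus; B-score of peak minus minimum fluorescence over baseline after thallium stimulus; more negative B-score means stronger Kir2.1 block with less thallium influx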
KCNK9 inh: inhibitors of human KCNK9 two-pore domain potassium channel; 1.2% of 310,000 active; Q9NPC2; B-score at 10 µM; HEK293 KCNK9, FluxOR thallium flux fluorescence; stronger effect = lower value;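 active means ratio B-score over 3 SD below the library mean, with starting fluorescence within 5 SD of its mean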;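 further: negative B-score means less thallium flux so channel inhibition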
KCNK9 block conf: human KCNK9 inhibitor confirmation; shares compounds with KCNK9 inh; HEK293 KCNK9 cells, FluxOR thallium flux fluorescence; inhibition, % at 10 µM; 43% of 4,900 active;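 active means thallium signal inhibited by more than 5 SD of the compound-free buffer control wells, on both duplicate plates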;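 further: 0% = assay buffer control wells without compound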
Kir21 sel: mouse Kir2.1 off-target activity of KCNK9 modulators | shares compounds with KCNK9 inh | Kir2.1 cells, FluxOR thallium flux fluorescence | inhibition, % at 10 µM | 4% of 4,900 active;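 active means thallium signal drop more than 5 SD beyond the mean of the no-compound control wells, seen in both duplicate plates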;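 further: signal is fluorescence rise after thallium addition divided by baseline fluorescence; plate controls were assay buffer only for no effect and full block by chlorpromazine control for full effect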
KCNK9 uninduced: second check of KCNK9 modulator effects in non-induced HEK293 cells. 40% of 4,900 active. inhibition, % at 10 µM. shares compounds with KCNK9 inh. FluxOR thallium flux. AID 492997;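 active means thallium signal drop beyond 5 SD of the untreated control mean, on both duplicate plates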;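 further: plate controls were buffer only IC0 wells for no effect and SID17386958 at its maximal inhibitory level for full effect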
KCNK3 inh conf: confirmation of human KCNK3 two-pore domain potassium channel inhibitors; shares compounds with KCNK3 inh; CHO-KCNK3 thallium flux, FluxOR fluorescence; 0% buffer, 100% carvedilol maximal block; ratio percent of control, % at 10 µM; 99% of 2,400 active; AID 651638;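 active means ratio percent of control, averaged over triplicates, above buffer control mean plus 5 SD, cut at about 64% in these data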;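 further: ratio is the fluorescence rise from min to max over baseline after thallium stimulus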
KCNK3 noninduced: activity in cells without induced KCNK3 expression | shares compounds with KCNK3 inh | non-induced KCNK3 parental cells, FluxOR thallium flux; stronger effect = lower value | thallium flux ratio (lower = more inhibition) at 10 µM | 40% of 2,400 active;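 active means thallium flux ratio, averaged over three wells, more than 5 SD below the buffer control mean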;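 further: host cells are CHO cells without KCNK3 induction; ratio is peak minus trough fluorescence over baseline then normalized to buffer controls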
An asterisk follows results filed as active; i = inactive; nt = not tested or not shown; ! = not confirmed by another sample. This is a sample that favours compounds with a hit; in the whole collection about 3.7% have one here.

SMILES	KCNQ1 inh	hERG rescue	KCNK3 inh	KCNQ1 act	Kir21 inh	KCNK9 inh	KCNK9 block conf	Kir21 sel	KCNK9 uninduced	KCNK3 inh conf	KCNK3 noninduced
Cc1ccc2[nH]cc(/C=C/c3cc[n+](C)cc3)c2c1	i	-32.3	i	i	-15.6	i	nt	nt	nt	nt	nt
CCc1ccc(NC(=O)CN(N=Nc2nonc2C)c2nonc2C)cc1	i	-14.2	-11.4*	i	0.58	-8.99*	64.0%*	i	33.5%*	115.3*	i
Cc1c(C(=O)N2CCC(C)CC2)sc2ncnc(N3CCN(c4ccccc4)CC3)c12	i	-18.5	i	i	-0.03	i	i	i	i	nt	nt
CCOc1ccc(-n2cc(-c3ccccc3)c3c(N4CCOCC4)ncnc32)cc1	i	-14.2	i	i	0.27	i	nt	nt	nt	nt	nt
COc1ccc(CNC(=O)c2cccc(-c3ccc(C)c4ccccc34)n2)cc1	i	-10.9	i	i	0.22	i	i	i	i	nt	nt
COc1ccc(C(=O)C2CCCN(C(=O)c3ccc(F)cc3)C2)cc1OC (stereo unspecified)	i	-12.2	i	i	0.04	i	nt	nt	nt	nt	nt
CC1(C)CC(=O)C2=C(C1)N=C1c3ccccc3C(=O)C1C2c1ccc(Cl)cc1 (stereo unspecified)	i	-10.8	-15.2*	i	-0.01	-11.7*	55.0%*	i	40.0%*	122.3*	0.141*
CCOc1ccccc1OCCOCCN1CCN(Cc2ccccc2)CC1	i	-5.2	i	i	-2.82	i	nt	nt	nt	nt	nt
O=C(NCc1ccccc1)C(c1ccncc1)N(C(=O)c1csnn1)c1ccccc1F (stereo unspecified)	i	-2.3	i	i	-0.02	i	nt	nt	nt	nt	nt
CN(CC(=O)Nc1ccc([N+](=O)[O-])cc1Br)Cc1c(F)cccc1Cl	i	-18.2	-10.1*	i	2	-14.8*	i	i	43.0%*	94.7*	0.156*
Cc1ccccc1C1CCCN(Cc2nc(CC3CC3)no2)C1 (stereo unspecified)	i	-17.9	i	i	0.06	i	i	i	i	nt	nt
O=S(=O)(c1cc(Cl)ccc1Cl)N1CCN(Cc2ccc3c(c2)OCO3)CC1	i	-8.7	-9.71*	i	0.27	i	i	i	26.5%*	112.7*	0.159*
COc1ccc(C(=O)c2coc3c2C(=O)C(=O)c2ccccc2-3)cc1	i	-14.2	-8.89*	i	-0.39	-21.1*	78.0%*	i	45.5%*	108.0*	0.149*
COc1ccccc1NC(=O)C(C)OC(=O)CCSc1ccc(F)cc1 (stereo unspecified)	i	-9.4	i	i	-0.43	-15.8*	62.5%*	i	29.5%*	120.3*	i
CN(C)c1ccc(C=c2c3ccccc3n3c2c2c([n+]3C)CCCC2)cc1	nt	nt	-12.6*	nt	nt	nt	nt	nt	nt	171.3*	0.0713*
CC1(C)Cc2cccc(Oc3cc(NN4CCCCC4)c([N+](=O)[O-])cc3[N+](=O)[O-])c2O1	6*	-7.3	-11.7*	i	-0.81	-14.4*	56.5%*	i	40.5%*	87.7*	i
COc1nnc(-c2ccc(N3CCCCC3)c(NC(=O)C3CCCCC3)c2)c2ccccc12	12*	-15.3	-11*	i	-0.4	-14.9*	51.5%*	i	i	125.3*	0.141*
O=C(Nc1cccc(-c2nnc(-c3ccccc3)o2)c1)C1CCCCC1	i	-5.2	-10.9*	i	0.04	-8.77*	34.0%*	i	30.0%*	95.7*	i
Cc1ccc(Nc2nc(CSc3nnnn3-c3ccccc3)cs2)cc1	i	-4.1	i	i	0.33	-11*	47.0%*	i	35.0%*	100.0*	i
O=C(CCN(CCO)Cc1ccccc1)Nc1ccc(Br)cc1	i	-8.0	i	i	-2.96	i	nt	nt	nt	nt	nt
CC1(C)CC(=O)C2=C(C1)N1C(=C(C#N)C2c2ccccc2Cl)N=C(N)c2ccccc21 (stereo unspecified)	i	-9.9	-12.8*	i	-0.11	-14.9*	41.5%*	i	44.0%*	90.0*	i
CCCCCCCCCC[n+]1cccc2c3ccccc3ccc21	i	-19.5	i	i	-9.05*	-15*	73.0%*	i	35.5%*	71.7*	i
CCN(CC)S(=O)(=O)c1cccc(-c2nnc(SCCOc3ccccc3C)o2)c1	i	-14.9	i	i	0.69	i	i	i	i	nt	nt
CSCCC(NS(=O)(=O)c1ccc(Cl)cc1)C(=O)OCc1c(Cl)cccc1Cl (stereo unspecified)	i	-13.8	i	i	-0.52	-9.2*	35.5%*	i	36.0%*	nt	nt
CCN(C(=O)CSc1nc2n[nH]c(C)c2c(=N)n1-c1ccc(Cl)c(C)c1)c1cccc(C)c1	i	-7.6	-12*	i	0.27	-21.2*	68.5%*	i	40.0%*	96.7*	0.13*
SMILES	KCNQ1 inh	hERG rescue	KCNK3 inh	KCNQ1 act	Kir21 inh	KCNK9 inh	KCNK9 block conf	Kir21 sel	KCNK9 uninduced	KCNK3 inh conf	KCNK3 noninduced
O=C(c1ccc(COc2ccccc2Cl)o1)N1CCN(Cc2ccc3c(c2)OCO3)CC1	i	-11.8	-10.5*!	i	-0.63	-11.7*	47.0%*	i	25.0%*	123.3*	i
COc1ccccc1N(CC(=O)N(C)Cc1ccccc1)S(=O)(=O)c1cccs1	nt	nt	i	nt	nt	nt	nt	nt	nt	nt	nt
O=C(N/N=C/c1c(O)ccc2ccccc12)c1cccc(C(F)(F)F)c1	i	-8.5	-11.3*	i	-2.39	-9.29*	61.0%*	46.0%*	61.0%*	159.0*	0.0907*
Cc1ccc2cc3cc(C(=O)NCCCN4CCCC4=O)oc3nc2c1	i	-0.4	i	i	-0.2	i	nt	nt	nt	nt	nt
O=C(Nc1cccc(-c2nnc(-c3ccco3)o2)c1)C(c1ccccc1)c1ccccc1	10*	-15.1	-12.8*	i	-1.8	-19.8*	71.5%*	i	30.0%*	135.0*	0.106*
CCOC(=O)c1c(C)[nH]c(C(=O)OCC(=O)NC2CCS(=O)(=O)C2)c1C (stereo unspecified)	i	-7.6	i	i	0.25	i	nt	nt	nt	nt	nt
Cc1ccc(N=Cc2cc(Br)cc(Cl)c2O)cc1	i	-4.9	i	i	1.67	i	nt	nt	nt	nt	nt
Cc1cc(C(=O)CSc2nc3ccc(Cl)cc3[nH]2)c(C)n1Cc1ccco1	i	-2.0	-9.7*	i	0.27	i	i	i	i	93.7*	i
COc1ccc(OC)c(NC(=O)c2cccc(NC(=O)c3ccccc3)c2)c1	i	-5.0	-10.7*	i	3.86	-8.98*	47.0%*	i	i	102.3*	i
